Measurements reported in ChEMBL document CHEMBL4020842, “Discovery of N1-(4-((7-Cyclopentyl-6-(dimethylcarbamoyl)-7 H-pyrrolo[2,3- d]pyrimidin-2-yl)amino)phenyl)- N8-hydroxyoctanediamide as a Novel Inhibitor Targeting Cyclin-dependent Kinase 4/9 (CDK4/9) and Histone Deacetlyase1 (HDAC1) against Malignant Cancer” (J Med Chem, 2018).
The source made the active and inactive calls. The calls are words filed in the database; no cut-off is given here.

Experiments:
MDA-MB-231 [1] = test: Induction of apoptosis in human MDA-MB-231 cells assessed as necrotic cells at 10 uM after 48 hrs by annexin V-FITC/propidium iodide staining based flow cytometry (reference value: […]); type: functional
4T1 [2] = test: Antitumor activity against mouse Fluc-labeled 4T1 cells implanted in Balb/c mouse assessed as tumor growth inhibition at 90 mg/kg, po administered daily via gavage for 18 days by bioluminescence assay relative to control; type: functional; settings: 4T1, po, 432 h, read-out: TGI
Outline: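 Fluc-labelled 4T1 cells (lentiviral transduction) were implanted orthotopically into the mammary fat pads of female BALB/c mice aged 6–8 weeks. Treatment started once tumours averaged 100 mm3, given daily by oral gavage. Tumour burden was followed by bioluminescence imaging of Fluc reporter expression.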

[3] = biological target: T1, Cyclin-dependent kinase 5/CDK5 activator 1 (Homo sapiens) (UniProt Q00535+Q15078); test: Inhibition of recombinant human full length N-terminal 6His-tagged CDK5/N-terminal GST-tagged p25 co-expressed in baculovirus infected sf21 cells at 1 uM using histone H1 substrate in presence of [gamma33P]ATP after 10 mins by scintillation counting method relative to control
A549 [4] = test: Cell cycle arrest in human A549 cells assessed as accumulation at G2 phase at 2.5 to 10 uM after 24 hrs by propidium iodide staining based flow cytometry; type: functional
Outline: (§1)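 Cells were exposed for 24 h to a range of concentrations (625 nM, 2.5 and 10 µM), with DMSO vehicle as control. They were then stained with propidium iodide and analysed by flow cytometry to obtain the percentages of cells in G0/G1, S and G2 phases.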

A549 [5] = test: Cell cycle arrest in human A549 cells assessed as decrease in S-phase at 625 nM after 24 hrs by propidium iodide staining based flow cytometry; type: functional; outline: as §1
Hep 3B2 [6] = test: Induction of apoptosis in human Hep3B cells assessed as live cells at 5 uM after 48 hrs by annexin V-FITC/propidium iodide staining based flow cytometry (reference value: 97.9%); type: functional
A549 [7] = test: Induction of apoptosis in human A549 cells assessed as late apoptotic cells at 5 uM after 48 hrs by annexin V-FITC/propidium iodide staining based flow cytometry (reference value: 0.88%); type: functional
4T1 [8] = test: Antitumor activity against mouse Fluc-labeled 4T1 cells implanted in Balb/c mouse assessed as tumor growth inhibition at 90 mg/kg, ip administered daily for 18 days measured after 8 to 25 days by bioluminescence assay relative to control; type: functional; settings: 4T1, ip, read-out: TGI
Outline: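 Luciferase (Fluc) reporter introduced into 4T1 cells by lentiviral transduction. Cells implanted orthotopically into mammary fat pads of female BALB/c mice aged 6–8 weeks. Once tumours averaged 100 mm3, dosing was daily by IP injection. Bioluminescence imaging was done at days 8 and 25 to reflect viable tumour cell number. Tumour weight was recorded at study end.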

Aurora kinase A = Aurora kinase A (Homo sapiens, UniProt O14965); test: Inhibition of recombinant human full length C-terminal 6His-tagged Aurora-A expressed in baculovirus infected sf21 cells using kemptide substrate in presence of [gamma33P]ATP after 10 mins by scintillation counting method
[9] = Half life in Sprague-Dawley rat at 20 mg/kg, ip administered as single dose by HPLC analysis; type: ADME, organism-based; settings: in vivo
T47D [10] = test: Induction of apoptosis in human T47D cells assessed as late apoptotic cells at 1 uM after 48 hrs by annexin V-FITC/propidium iodide staining based flow cytometry (reference value: 6.16%); type: functional
A549 [11] = test: Induction of apoptosis in human A549 cells assessed as early apoptotic cells at 1 uM after 48 hrs by annexin V-FITC/propidium iodide staining based flow cytometry (reference value: 0.41%); type: functional
T47D [12] = test: Induction of apoptosis in human T47D cells assessed as necrotic cells at 10 uM after 48 hrs by annexin V-FITC/propidium iodide staining based flow cytometry (reference value: 0.8%); type: functional
[13] = Cmax in Sprague-Dawley rat at 20 mg/kg, iv administered as single dose by HPLC analysis; type: ADME, organism-based; set-up: dose 20 mg/kg, route intravenous; settings: in vivo
A549 [14] = test: Downregulation of CDK4 protein expression in human A549 cells after 48 hrs by Western blot method; type: functional, cell-based
MDA-MB-231 [15] = test: Induction of apoptosis in human MDA-MB-231 cells assessed as late apoptotic cells at 5 uM after 48 hrs by annexin V-FITC/propidium iodide staining based flow cytometry (reference value: 1.53%); type: functional
T47D [16] = test: Induction of apoptosis in human T47D cells assessed as caspase-3 cleavage after 48 hrs by Western blot method; type: functional, cell-based
Outline: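 Cells were treated with or without test agent, alongside a control, for 48h. They were then lysed and analysed by Western blot for Bcl-2 protein and cleaved caspase 3.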

MDA-MB-231 [17] = test: Downregulation of CDK4 protein expression in human MDA-MB-231 cells after 48 hrs by Western blot method; type: functional, cell-based
Outline: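 Treated cells were lysed and CDK4 and cyclin D1 protein levels were assessed by Western blot.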

Histone deacetylase 1 [18] = biological target: T2, Histone deacetylase 1 (Homo sapiens, UniProt Q13547); test: Inhibition of HDAC1 in human Hep3B cells assessed as increase in acetylated-histone H3 level at 1 to 5 uM after 48 hrs by Western blot method; type: cell-based
A549 [19] = test: Induction of apoptosis in human A549 cells assessed as caspase-3 cleavage after 48 hrs by Western blot method; type: functional, cell-based
Outline: (§2)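 Cells were treated with or without compound and control for 48 h, then lysed. Bcl-2 and cleaved caspase 3 were assessed by Western blot.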

A549 [20] = test: Induction of apoptosis in human A549 cells assessed as reduction in Bcl2 protein expression after 48 hrs by Western blot method; type: functional, cell-based; outline: as §2
HepG2 [21] = test: Induction of apoptosis in human HepG2 cells assessed as early apoptotic cells at 10 uM after 48 hrs by annexin V-FITC/propidium iodide staining based flow cytometry (reference value: 0.3%); type: functional
A549 [22] = test: Induction of apoptosis in human A549 cells assessed as live cells at 5 uM after 48 hrs by annexin V-FITC/propidium iodide staining based flow cytometry (reference value: 92.7%); type: functional
[23] = biological target: T1, Cyclin-dependent kinase 5/CDK5 activator 1 (Homo sapiens); test: Inhibition of recombinant human full length N-terminal 6His-tagged CDK5/N-terminal GST-tagged p35 co-expressed in baculovirus infected sf21 cells at 1 uM using histone H1 substrate in presence of [gamma33P]ATP after 10 mins by scintillation counting method relative to control
T47D [24] = test: Cell cycle arrest in human T47D cells assessed as accumulation at G0/G1 phase at 625 nM after 24 hrs by propidium iodide staining based flow cytometry; type: functional; outline: as §1
Histone deacetylase 1 [25] = biological target: T2, Histone deacetylase 1; test: Inhibition of HDAC1 in human MDA-MB-231 cells assessed as increase in p53 phosphorylation at Ser15 residue at 1 to 5 uM after 48 hrs by Western blot method; type: cell-based
HepG2 [26] = test: Induction of apoptosis in human HepG2 cells assessed as necrotic cells at 10 uM after 48 hrs by annexin V-FITC/propidium iodide staining based flow cytometry (reference value: 2.32%); type: functional
NCI-H460 = test: Induction of apoptosis in human NCI-H460 cells assessed as early apoptotic cells at 5 uM after 48 hrs by annexin V-FITC/propidium iodide staining based flow cytometry (reference value: 0.11%); type: functional
Hep 3B2 [27] = test: Induction of apoptosis in human Hep3B cells assessed as late apoptotic cells at 5 uM after 48 hrs by annexin V-FITC/propidium iodide staining based flow cytometry (reference value: 5.25%); type: functional

T1 sequence (Q00535 whole entry): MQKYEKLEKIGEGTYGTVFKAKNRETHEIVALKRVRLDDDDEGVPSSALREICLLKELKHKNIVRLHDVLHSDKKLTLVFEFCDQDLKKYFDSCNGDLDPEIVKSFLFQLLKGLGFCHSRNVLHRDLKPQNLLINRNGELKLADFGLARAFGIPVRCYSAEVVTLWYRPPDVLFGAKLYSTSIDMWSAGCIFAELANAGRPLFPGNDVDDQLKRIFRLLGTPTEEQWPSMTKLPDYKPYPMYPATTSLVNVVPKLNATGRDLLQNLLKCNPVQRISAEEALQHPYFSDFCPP
T1 sequence (Q15078 99-307 partner limits assumed): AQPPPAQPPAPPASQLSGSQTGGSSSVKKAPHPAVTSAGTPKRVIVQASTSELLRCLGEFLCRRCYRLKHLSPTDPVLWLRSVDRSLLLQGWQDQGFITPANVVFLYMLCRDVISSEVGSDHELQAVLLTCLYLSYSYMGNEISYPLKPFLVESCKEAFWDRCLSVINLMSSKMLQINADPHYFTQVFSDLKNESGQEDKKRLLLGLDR
T2 sequence (Q13547 whole entry): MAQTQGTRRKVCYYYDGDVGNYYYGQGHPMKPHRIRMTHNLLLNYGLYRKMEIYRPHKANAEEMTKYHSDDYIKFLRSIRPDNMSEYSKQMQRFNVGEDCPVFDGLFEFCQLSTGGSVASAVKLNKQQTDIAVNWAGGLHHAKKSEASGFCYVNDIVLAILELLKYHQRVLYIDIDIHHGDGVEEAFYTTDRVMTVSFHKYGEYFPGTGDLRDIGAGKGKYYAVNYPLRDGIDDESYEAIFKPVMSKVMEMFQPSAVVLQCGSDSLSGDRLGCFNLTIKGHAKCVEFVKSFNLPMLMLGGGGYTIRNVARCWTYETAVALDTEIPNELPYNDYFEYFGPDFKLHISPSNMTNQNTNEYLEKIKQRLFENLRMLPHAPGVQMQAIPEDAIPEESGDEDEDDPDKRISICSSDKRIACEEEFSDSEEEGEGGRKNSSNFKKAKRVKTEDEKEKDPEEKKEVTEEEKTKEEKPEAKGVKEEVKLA
Aurora kinase A, sequence (O14965 whole entry): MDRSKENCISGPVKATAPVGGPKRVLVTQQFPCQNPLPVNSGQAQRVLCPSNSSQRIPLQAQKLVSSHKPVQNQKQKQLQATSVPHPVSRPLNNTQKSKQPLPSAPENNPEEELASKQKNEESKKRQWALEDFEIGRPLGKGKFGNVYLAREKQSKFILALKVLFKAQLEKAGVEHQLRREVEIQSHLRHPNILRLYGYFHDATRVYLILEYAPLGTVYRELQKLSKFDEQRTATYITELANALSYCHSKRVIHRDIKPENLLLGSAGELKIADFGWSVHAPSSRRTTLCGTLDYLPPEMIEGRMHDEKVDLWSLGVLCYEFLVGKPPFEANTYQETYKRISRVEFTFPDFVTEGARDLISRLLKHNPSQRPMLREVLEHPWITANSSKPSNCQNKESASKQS

inhibition [3]: 78%
IC50 (Aurora kinase A): 12 nM
half-life [9]: 579 min
Cmax [13]: 3850 ng/mL
inhibition (Histone deacetylase 1 [18]): Active
inhibition [23]: 72%
inhibition (Histone deacetylase 1 [25]): Active
SMILES: CN(C)C(=O)c1cc2cnc(Nc3ccc(NC(=O)CCCCCCC(=O)NO)cc3)nc2n1C1CCCC1
Activity (MDA-MB-231 [1]): 1.21%
inhibition in vivo at 90 mg/kg (4T1 [2]): 70.3%
Activity (A549 [4]): Active
Activity (A549 [5]): Active
Activity (Hep 3B2 [6]): 81%
Activity (A549 [7]): 13%
inhibition in vivo at 90 mg/kg (4T1 [8]): 78.4%
Activity (T47D [10]): 6.48%
Activity (A549 [11]): 0.57%
Activity (T47D [12]): 2.62%
Activity (A549 [14]): Dose-dependent effect
Activity (MDA-MB-231 [15]): 5.76%
Activity (T47D [16]): Active
Activity (MDA-MB-231 [17]): Dose-dependent effect
Activity (A549 [19]): Active
Activity (A549 [20]): Active
Activity (HepG2 [21]): 9.32%
Activity (A549 [22]): 80.5%
Activity (T47D [24]): Active
Activity (HepG2 [26]): 5.75%
Activity (NCI-H460): 1.82%
Activity (Hep 3B2 [27]): 10.4%
